Several values for one entry are separate records, joined by “and”; a condition that tells them apart may be missing. Equal values may be shown once.

In assay [1] the test system is ACHN. Briefly: Cytotoxicity against human ACHN cells assessed as growth inhibition after 72 hrs by SRB assay. Type of assay: functional. The procedure, abridged: (§1)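 SRB assay per NCI protocol: 2 × 10^3 cells/well seeded, compounds in DMSO/media added next day (day 0) in quadruplicate at 1 nM–10 μM final, DMSO <0.1%. After 72 h, TCA fixation overnight at 4°C, 0.4% SRB 1 h, dye dissolved in 10 mM Tris, A690 read; day 0 absorbance subtracted. GI50 = concentration giving 50% drop in net growth, mean of three experiments.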

Assay [2] has as its system NCI-H23. The assay is described as follows: Cytotoxicity against human NCI-H23 cells assessed as growth inhibition after 72 hrs by SRB assay. Type of assay: functional. The essentials:
as §1

The test system of assay [3] is NUGC-3. The assay is described as follows: Cytotoxicity against human NUGC3 cells assessed as growth inhibition after 72 hrs by SRB assay. The class given is functional. The procedure, abridged:
as §1

For assay [4], the system named is PC-3. Briefly: Cytotoxicity against human PC3 cells assessed as growth inhibition after 72 hrs by SRB assay. The class given is functional. The procedure, abridged:
as §1

Assay [5] relates to HCT-15. The assay is described as follows: Cytotoxicity against human HCT15 cells assessed as growth inhibition after 72 hrs by SRB assay. The class given is functional. The procedure, abridged: as §1
In assay [6] the test system is MDA-MB-231. Briefly: Cytotoxicity against human MDA-MB-231 cells assessed as growth inhibition after 72 hrs by SRB assay. Type of assay: functional. The essentials:
as §1

In assay [7] the target is DNA topoisomerase 2-alpha (Homo sapiens) (UniProt P11388). Briefly: Inhibition of recombinant human DNA topoisomerase 2-alpha at 100 uM using supercoiled pBR322 DNA as substrate after 30 mins by densitometric analysis relative to control. The essentials:
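200 ng supercoiled pBR322 with 4 units human topo IIα, 30 min at 30 °C, in 10 mM Tris–HCl pH 7.9, 50 mM NaCl, 5 mM MgCl2, 1 mM EDTA, 1 mM ATP, 15 μg/mL BSA. Stopped with EDTA, run on 1% agarose/TAE at 60 V for 1 h, bands quantified by densitometry. Etoposide as positive control. Screening at 100 μM; above 30% inhibition, retested at 20 μM.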

Assay [8] deals with T1, DNA topoisomerase 1 (Homo sapiens) (UniProt P11387).
T1 sequence (whole entry): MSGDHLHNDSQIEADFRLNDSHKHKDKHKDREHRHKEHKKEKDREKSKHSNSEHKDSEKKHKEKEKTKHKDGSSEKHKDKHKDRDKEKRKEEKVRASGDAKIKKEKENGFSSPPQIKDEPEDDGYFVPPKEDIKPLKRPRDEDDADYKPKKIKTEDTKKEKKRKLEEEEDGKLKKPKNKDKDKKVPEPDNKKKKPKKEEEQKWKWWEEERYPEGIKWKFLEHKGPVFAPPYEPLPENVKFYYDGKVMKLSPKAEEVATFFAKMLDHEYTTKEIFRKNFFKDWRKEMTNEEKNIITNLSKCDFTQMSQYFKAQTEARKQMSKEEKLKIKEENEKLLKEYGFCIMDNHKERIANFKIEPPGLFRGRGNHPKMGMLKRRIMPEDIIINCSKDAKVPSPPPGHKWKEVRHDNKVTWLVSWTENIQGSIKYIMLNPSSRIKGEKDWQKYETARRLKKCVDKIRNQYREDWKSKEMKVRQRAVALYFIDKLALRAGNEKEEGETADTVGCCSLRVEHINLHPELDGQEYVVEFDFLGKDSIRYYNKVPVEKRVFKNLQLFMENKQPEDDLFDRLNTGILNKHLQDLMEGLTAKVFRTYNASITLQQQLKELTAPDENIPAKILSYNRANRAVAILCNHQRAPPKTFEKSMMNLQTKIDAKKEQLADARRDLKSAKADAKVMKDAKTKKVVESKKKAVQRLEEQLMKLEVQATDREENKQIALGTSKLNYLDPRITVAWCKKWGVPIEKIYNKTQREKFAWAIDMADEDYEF
Briefly: Inhibition of recombinant human DNA topoisomerase 1 at 100 uM using supercoiled pBR322 DNA as substrate after 30 mins by densitometric analysis relative to control. The essentials:
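Relaxation of 100 ng supercoiled pBR322 by 1 unit recombinant human topo I, 37 °C for 30 min, in 10 mM Tris-HCl pH 7.9, 150 mM NaCl, 0.1% BSA, 1 mM spermidine, 5% glycerol. Stopped with sarcosyl solution, run on 1% agarose/TAE at 15 V for 7 h, ethidium bromide stained, bands quantified by densitometry. Camptothecin as positive control. Compounds first screened at 100 μM; those over 30% inhibition retested at 20 μM.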

Sequence of DNA topoisomerase 2-alpha (Homo sapiens) (P11388 whole entry): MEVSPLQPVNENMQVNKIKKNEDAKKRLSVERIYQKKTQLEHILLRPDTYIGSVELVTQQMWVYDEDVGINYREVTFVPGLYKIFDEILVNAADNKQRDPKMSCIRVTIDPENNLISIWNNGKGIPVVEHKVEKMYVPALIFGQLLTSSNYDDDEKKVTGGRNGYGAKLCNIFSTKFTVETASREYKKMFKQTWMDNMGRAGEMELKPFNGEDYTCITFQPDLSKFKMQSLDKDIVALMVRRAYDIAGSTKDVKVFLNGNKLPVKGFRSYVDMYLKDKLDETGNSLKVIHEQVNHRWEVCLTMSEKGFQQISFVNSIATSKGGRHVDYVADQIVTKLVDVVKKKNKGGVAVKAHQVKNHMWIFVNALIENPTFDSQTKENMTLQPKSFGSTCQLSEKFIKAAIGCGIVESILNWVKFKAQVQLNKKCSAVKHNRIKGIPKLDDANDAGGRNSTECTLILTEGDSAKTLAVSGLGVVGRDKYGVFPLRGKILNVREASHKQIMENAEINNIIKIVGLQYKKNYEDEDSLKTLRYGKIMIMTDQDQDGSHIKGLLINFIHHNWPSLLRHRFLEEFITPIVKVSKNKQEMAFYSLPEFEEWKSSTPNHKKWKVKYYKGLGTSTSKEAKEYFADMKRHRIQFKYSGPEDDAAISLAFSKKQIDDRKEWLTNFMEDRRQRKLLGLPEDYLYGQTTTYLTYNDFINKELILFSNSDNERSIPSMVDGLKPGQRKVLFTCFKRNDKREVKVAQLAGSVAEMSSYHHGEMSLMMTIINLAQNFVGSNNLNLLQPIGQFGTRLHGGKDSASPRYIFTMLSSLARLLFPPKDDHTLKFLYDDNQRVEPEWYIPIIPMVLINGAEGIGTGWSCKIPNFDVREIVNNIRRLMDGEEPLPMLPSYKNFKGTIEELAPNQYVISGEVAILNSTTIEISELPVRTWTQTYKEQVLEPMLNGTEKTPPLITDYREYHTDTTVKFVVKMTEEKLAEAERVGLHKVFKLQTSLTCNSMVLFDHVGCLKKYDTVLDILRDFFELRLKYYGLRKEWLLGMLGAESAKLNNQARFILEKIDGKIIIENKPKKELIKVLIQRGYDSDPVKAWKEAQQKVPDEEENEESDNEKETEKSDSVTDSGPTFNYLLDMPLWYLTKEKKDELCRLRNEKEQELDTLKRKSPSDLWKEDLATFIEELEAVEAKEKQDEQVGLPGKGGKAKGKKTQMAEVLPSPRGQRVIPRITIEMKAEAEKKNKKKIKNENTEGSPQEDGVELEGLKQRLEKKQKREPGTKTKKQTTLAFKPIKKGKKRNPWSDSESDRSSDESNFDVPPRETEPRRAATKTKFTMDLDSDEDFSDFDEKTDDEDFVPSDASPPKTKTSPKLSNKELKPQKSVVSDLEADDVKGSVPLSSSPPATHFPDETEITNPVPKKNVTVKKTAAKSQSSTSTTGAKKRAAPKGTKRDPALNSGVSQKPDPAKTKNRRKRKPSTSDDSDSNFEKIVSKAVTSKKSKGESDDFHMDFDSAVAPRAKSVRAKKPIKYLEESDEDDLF

As for `Cc1ccc(-c2c3c(nc4cnc5ccccc5c24)-c2cc(Cl)ccc2OC3)cc1`, the GI50 in assay [1] (Homo sapiens, ACHN, 72 h) is > 10 µM; in assay [2] (Homo sapiens, NCI-H23, 72 h), > 10 µM; in assay [3] (Homo sapiens, NUGC-3, 72 h), > 10 µM; in assay [4] (Homo sapiens, PC-3, 72 h), > 10 µM; in assay [5] (Homo sapiens, HCT-15, 72 h), > 10 µM; in assay [6] (Homo sapiens, MDA-MB-231, 72 h), > 10 µM.

On to `COc1cccc2c1OCc1c-2nc2cnc3ccccc3c2c1C` [listing 1 of 3 here], for which the inhibition was 0% and 23.5% in assay [7]; 14.4% and 10.2% in assay [8].

As to `Clc1ccc2c(c1)-c1nc3cnc4ccccc4c3cc1CO2` [listing 1 of 2 here], the inhibition is 0% in assay [7]; 1.7% and 12.3% in assay [8].

For `Brc1ccc2c(c1)-c1nc3cnc4ccccc4c3cc1CO2`, the concentration for 50% growth inhibition (GI50) in assay [1] (Homo sapiens, ACHN, 72 h) is > 10 µM; in assay [2] (Homo sapiens, NCI-H23, 72 h), > 10 µM; in assay [3] (Homo sapiens, NUGC-3, 72 h), > 10 µM; in assay [4] (Homo sapiens, PC-3, 72 h), > 10 µM; in assay [5] (Homo sapiens, HCT-15, 72 h), > 10 µM; in assay [6] (Homo sapiens, MDA-MB-231, 72 h), > 10 µM.

Take `Fc1ccc2c(c1)-c1nc3cnc4ccccc4c3cc1CO2` [listing 1 of 2 here]: the GI50 in assay [1] turned out to be 1 µM; in assay [2], 1.03 µM; in assay [3] it was 1.37 µM; in assay [4] it was 1.27 µM; in assay [5], 1.56 µM; in assay [6], 1.23 µM.

For `Fc1ccc2c(c1)-c1nc3cnc4ccccc4c3cc1CO2` [listing 2 of 2 here], the GI50 in assay [1] worked out at 3.21 µM; in assay [2] (Homo sapiens, NCI-H23, 72 h), 1.87 µM; in assay [3] (Homo sapiens, NUGC-3, 72 h), 1.85 µM; in assay [4], 2.79 µM; in assay [5] (Homo sapiens, HCT-15, 72 h), 2.19 µM; in assay [6] (Homo sapiens, MDA-MB-231, 72 h), 2.2 µM.

Turning to `Cc1ccc(-c2c3c(nc4cnc5ccccc5c24)-c2ccccc2OC3)cc1` [listing 1 of 2 here], the 50% growth inhibitory concentration (GI50) in assay [1] was 2.28 µM; in assay [2], 2.06 µM; in assay [3], 2.7 µM; in assay [4], 1.53 µM; in assay [5], 2.71 µM; in assay [6], 1.79 µM.

Turning to `Cc1ccc(-c2c3c(nc4cnc5ccccc5c24)-c2ccccc2OC3)cc1` [listing 2 of 2 here], the 50% growth inhibitory concentration (GI50) is 2.4 µM in assay [1] (Homo sapiens, ACHN, 72 h); > 10 µM in assay [2]; 3.85 µM in assay [3] (Homo sapiens, NUGC-3, 72 h); 5.02 µM in assay [4]; 4.23 µM in assay [5] (Homo sapiens, HCT-15, 72 h); 5.62 µM in assay [6].

Regarding `COc1cccc2c1OCc1c-2nc2cnc3ccccc3c2c1C` [listing 2 of 3 here], the GI50 is 2.19 µM in assay [1] (Homo sapiens, ACHN, 72 h); 1.56 µM in assay [2] (Homo sapiens, NCI-H23, 72 h); 2.62 µM in assay [3] (Homo sapiens, NUGC-3, 72 h); 1.61 µM in assay [4] (Homo sapiens, PC-3, 72 h); 1.79 µM in assay [5] (Homo sapiens, HCT-15, 72 h); 1.52 µM in assay [6] (Homo sapiens, MDA-MB-231, 72 h).

Consider `COc1cccc2c1C(=O)c1c(O)c3c(c(O)c1C2=O)C[C@@](O)(C(=O)CO)C[C@@H]3O[C@H]1C[C@H](N)[C@H](O)[C@H](C)O1` [DOXORUBICIN], for which the GI50 in assay [1] (Homo sapiens, ACHN, 72 h) was 0.08 µM; in assay [2] (Homo sapiens, NCI-H23, 72 h) it was 0.09 µM; in assay [3] (Homo sapiens, NUGC-3, 72 h), 0.086 µM; in assay [4] (Homo sapiens, PC-3, 72 h), 0.076 µM; in assay [5] (Homo sapiens, HCT-15, 72 h), 0.077 µM; in assay [6] (Homo sapiens, MDA-MB-231, 72 h), 0.068 µM.

Consider `COc1cccc2c1OCc1c-2nc2cnc3ccccc3c2c1C` [listing 3 of 3 here], for which the GI50 in assay [1] was determined as 2.01 µM; in assay [2] it was 2.39 µM; in assay [3], 1.56 µM; in assay [4], 2.06 µM; in assay [5] it was 1.29 µM; in assay [6], 1.67 µM.

Turning to `c1ccc2c3c(ccc2c1)OCc1cc2c(cnc4ccccc42)nc1-3`, the GI50 in assay [1] (Homo sapiens, ACHN, 72 h) is > 10 µM; in assay [2] (Homo sapiens, NCI-H23, 72 h) it was > 10 µM; in assay [3] (Homo sapiens, NUGC-3, 72 h) it was > 10 µM; in assay [4] (Homo sapiens, PC-3, 72 h), > 10 µM; in assay [5] (Homo sapiens, HCT-15, 72 h), > 10 µM; in assay [6] (Homo sapiens, MDA-MB-231, 72 h), > 10 µM.

On to `Clc1ccc2c(c1)-c1nc3cnc4ccccc4c3cc1CO2` [listing 2 of 2 here], for which the GI50 worked out at 1.08 µM in assay [1]; 0.9 µM in assay [2]; 1.16 µM in assay [3]; 1.67 µM in assay [4]; 1.09 µM in assay [5]; 1.05 µM in assay [6].

The values are drawn from ChEMBL document CHEMBL4229571, “Development of 13H-benzo[f]chromeno[4,3-b][1,7]naphthyridines and their salts as potent cytotoxic agents and topoisomerase I/IIα inhibitors” (2018).
